T cruzi inh: blocks replication of Trypanosoma cruzi | inhibition, % (concentration not given with the values) | T. cruzi beta-gal in NIH3T3, luminescence, 90 h | AID 1885 | 300,000 tested, 1.4% active;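 active means mean inhibition across valid replicates above about 55%, limit read from the data; inconclusive means mean below that limit but half or more replicates reach it; inactive means mean below it, under half of replicates reach it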;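 further: signal also drops with host cell toxicity which is not excluded here; 0% = plate median of DMSO wells and 100% = zero luminescence signal; higher percent means less beta-gal luminescence so fewer parasites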
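compound dosing = single 50 nL compound addition per well in DMSO | material = NIH/3T3 host cells with β-galactosidase reporter T. cruzi | input = 5,000 host fibroblasts per well | timing = ≥90 h infection period, 3 h prior cell attachment | read-out basis = percent inhibition of parasite-derived β-gal signal | detection = GalScreen β-gal luminescence, detergent lysis, 60 min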
Beta cell apopt: blocks beta cell apoptosis; INS-1E cytokine-induced death, ATP luminescence, 48 h; percent of positive-control rescue, neutral wells zero; protection from apoptosis, % (no concentration beside the values); 300,000 tested, 0.8% active; AID 435005;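 active means Every replicate reaches about 75%, or at least half do and their mean reaches it too, limit read from the data; inconclusive means At least half of replicates reach the limit but their mean does not; inactive means Under half of replicates reach the limit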;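 further: 0% = cytokine-treated negative control wells and 100% = positive control rescue; higher means more ATP so stronger rescue from cytokine killing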
UPR XBP1 act: adaptive UPR (XBP1) activation; activation, % at 20 µM; 330,000 tested, 0.33% active; CHO-XBP1 luciferase reporter, IRE1-XBP1 UPR activation, luminescence; percent of tunicamycin response, DMSO as zero;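 active means versus positive control, 20 µM dose yields 30% or more activation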;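 further: 100% = tunicamycin at 10 µg/mL and 0% = DMSO only wells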
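Material: CHO-XBP1 cells stably carrying IRE1-XBP1-driven luciferase reporter | Medium: F12 with 10% serum | Compound dosing: 20 µM single concentration, DMSO 1% | Incubation: Overnight seeding at 37 °C, 6 h compound treatment at 37 °C | Detection: Steady-Glo luminescence read | Read-out basis: % activation of reporter signal versus tunicamycin and DMSO controls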
CSC inhib: blocks cancer stem cells | AID 2717 | inhibition, % at 7.5 µM | cancer stem cell-like cells viability, luminescence | 300,000 tested, 1.1% active; in the data active means inhibition above about 75%; inconclusive means no clear call, values can overlap the other calls; tested in HMLE shEcad cells
UPR CHOP act: apoptotic UPR (CHOP) activation; CHO-CHOP luciferase reporter, luminescence; percent of tunicamycin response over DMSO baseline; activation, % at 10 µM; 330,000 tested, 0.34% active; AID 449763;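 active means at 10 µM dose, activation of 40% or more, normalized to positive control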;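 further: 100% = tunicamycin at 10 µg/mL and 0% = DMSO alone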
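System: CHO CHOP reporter cells. Amount: 500 cells per well. Buffer or medium: F12 medium, 10% FBS. Compound dosing: one dose, 10 µM in 0.5% DMSO. Incubation: 6 h compound exposure at 37 °C after overnight seeding. Technique: Steady-Glo luciferase luminescence. Benchmarks: tunicamycin and DMSO controls.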
Mdm2-MdmX inh: disrupts the human Mdm2-MdmX interaction; O15151+Q00987; SaOS-2 split-luciferase Mdm2/MdmX complementation, luminescence; inhibition, % at 8 µM; 330,000 tested, 3% active; AID 485346;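 active means inhibition of at least 50% at 8 µM in the primary screen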
Mdm2 MdmX conf: confirmation of human Mdm2/MdmX interaction inhibitors; shares compounds with Mdm2-MdmX inh; Mdm2-MdmX binding, luminescent assay; AID 489028; inhibition, % at 8 µM; 10,000 tested, 55% active; in the data active means inhibition above about 40%
FLuc counter: inhibits full-length luciferase, flagging false Mdm2/MdmX hits; inhibition, % at 8 µM; AID 504607; shares compounds with Mdm2-MdmX inh; SaOS-2 full-length luciferase counterscreen, luminescence; 6,200 tested, 77% active;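 active means mean inhibition at 8 µM reaching about 37%, which flags the compound as non-specific, limit read from the data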;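 further: p53-null SaOS-2 cells with luciferase driven by a doxycycline-inducible promoter; compound on cells about two nights before reading with doxycycline added after day one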
* marks the source's active call; other numbers are inactive results; ? = inconclusive; · = not tested or not shown. Rows were chosen to be rich in hits. Some 5% of all compounds tested hit in one or more screens of this group.

SMILES | T cruzi inh | Beta cell apopt | UPR XBP1 act | CSC inhib | UPR CHOP act | Mdm2-MdmX inh | Mdm2 MdmX conf | FLuc counter
CCOc1ccccc1C(=O)Nn1c(C2CCC2)nc2ccccc2c1=O | 31 | 2 | 0 | 16 | -1 | 8 | · | ·
O=C(Nc1cccc(S(=O)(=O)N2CCCCC2)c1)c1ccccc1NS(=O)(=O)c1ccc(F)cc1 | -6 | 52 | 6 | 50 | -1 | 89* | 71* | 111*
O=C(Nc1ccc(Cl)cc1)N1CCCN(Cc2ccc(F)cc2)C1 | 49 | 2 | -2 | 11 | 1 | 53* | 29 | ·
Cc1cc(C)c(NS(=O)(=O)c2ccc(NC(=O)c3cccs3)cc2)c(C)c1 | 41 | -5 | -1 | 18 | 1 | 21 | · | ·
COc1ccc(Cn2cccc(NC(=O)Nc3cccc(OC)c3)c2=O)cc1 | 10 | 3 | 0 | -4 | 3 | 1 | · | ·
COc1ccc(-c2cc(-c3ccccc3)nc(SCC(=O)Nc3nccs3)c2C#N)cc1 | 33 | 6 | 1 | -6 | 3 | 75* | 14 | ·
COc1ccc(N(C)C(=O)c2cc3c(s2)-c2ccccc2OC3)c(OC)c1 | 28 | 1 | -1 | · | -1 | -16 | · | ·
Cc1ccc(CSc2nccc(-c3c(C)nc4ccccn34)n2)cc1 | -18 | 8 | 1 | 53 | 1 | 66* | 46* | 53*
CCOc1ccccc1C1C2=C(COC2=O)Nc2cc3c(cc21)OCO3 (stereo not drawn) | 34 | 35 | 15 | 39 | 2 | 69* | 57* | 65*
O=c1cccc2c1c1cc[nH]c3ccc(=O)n2c31 | 5 | -5 | 5 | -11 | 3 | 73* | 68* | 53*
Cc1ccc(-c2cc(C(=O)N3CC4(C)CC3CC(C)(C)C4)no2)cc1 (stereo not drawn) | -13 | -1 | -3 | 34 | 0 | 22 | · | ·
COc1ccc(Nc2nc(-c3ccccc3)nc3ccccc23)cc1S(=O)(=O)N1CCOCC1 | ? | 22 | 15 | 54 | 5 | 79* | 77* | 63*
N#CC(C#N)=c1ccc2c(c1)N1C3=C(CCCC3)CC3CCCCC31N=2 (stereo not drawn) | 20 | 26 | 6 | 19 | 0 | 67* | 46* | 38*
Cc1cc(NC(=O)CSc2nc(-c3ccco3)cc(C(F)(F)F)n2)n(-c2ccccc2)n1 | -19 | 6 | 8 | 52 | -1 | 54* | 56* | 54*
COc1ccc(OC)c(-c2cc(-c3cccnc3)nc(N)c2C#N)c1 | -46 | 3 | 8 | 76* | 0 | 63* | 62* | 76*
Cc1[nH]c2ccccc2c1C(c1ccccn1)N1CCC(C)CC1 (stereo not drawn) | -2 | -8 | -5 | -7 | 4 | 51* | 0 | ·
Cn1c(/C(C#N)=C(\O)c2ccc([N+](=O)[O-])cc2)nc2ccccc21 | -18 | -1 | 10 | -8 | 4 | 86* | 27 | ·
Cc1c(C=O)c2cc(OCc3ccccc3)ccc2n1C | 22 | · | -2 | 6 | 7 | -19 | · | ·
COc1ccc2c(c1OC)CN1CCc3cc4c(cc3[C@@H]1[C@@H]2O)OCO4 | 38 | 0 | 0 | -13 | 1 | 17 | · | ·
COc1cc(NC(=O)c2cc(-c3ccc4c(c3)OCO4)on2)cc(OC)c1OC | 59* | -4 | 3 | 54 | 2 | 60* | 42* | 40*
COc1cc(OC)c(C(=O)OCC(=O)c2ccc3c(c2)NC(=O)CO3)cc1OC | · | 1 | 3 | -6 | 0 | 4 | · | ·
COc1cc(OC)cc(-c2c(-c3cccs3)c3cc(-c4cnc(OC)nc4)ccc3n2C)c1 | · | -4 | -2 | 7 | 2 | 21 | · | ·
CCC(=O)Oc1ccc2ccccc2c1CNC(=O)c1ccccc1 | 2 | -5 | -1 | -4 | 1 | 55* | 19 | ·
COc1ccc(C(NC(C)=O)c2cc(Cl)c3cccnc3c2O)cc1 (stereo not drawn) | 63* | 95* | 5 | 107* | -1 | 76* | 71* | 29
